# ChEMBL document CHEMBL1143742, “An antifungal agent inhibits an aminoacyl-tRNA synthetase by trapping tRNA in the editing site” (Science, 2007)
# Calls of active or inactive are those of the source. The calls are words filed in the database; no cut-off is given here.
# Legend:
# [1] = molecular target: T1, Leucine--tRNA ligase, cytoplasmic (Saccharomyces cerevisiae S288c, UniProt P26637); experiment: Inhibition of Saccharomyces cerevisiae cytoplasmic leucyl-tRNA synthetase assessed as tRNA amino-acylation
# T1 sequence (P26637 whole entry): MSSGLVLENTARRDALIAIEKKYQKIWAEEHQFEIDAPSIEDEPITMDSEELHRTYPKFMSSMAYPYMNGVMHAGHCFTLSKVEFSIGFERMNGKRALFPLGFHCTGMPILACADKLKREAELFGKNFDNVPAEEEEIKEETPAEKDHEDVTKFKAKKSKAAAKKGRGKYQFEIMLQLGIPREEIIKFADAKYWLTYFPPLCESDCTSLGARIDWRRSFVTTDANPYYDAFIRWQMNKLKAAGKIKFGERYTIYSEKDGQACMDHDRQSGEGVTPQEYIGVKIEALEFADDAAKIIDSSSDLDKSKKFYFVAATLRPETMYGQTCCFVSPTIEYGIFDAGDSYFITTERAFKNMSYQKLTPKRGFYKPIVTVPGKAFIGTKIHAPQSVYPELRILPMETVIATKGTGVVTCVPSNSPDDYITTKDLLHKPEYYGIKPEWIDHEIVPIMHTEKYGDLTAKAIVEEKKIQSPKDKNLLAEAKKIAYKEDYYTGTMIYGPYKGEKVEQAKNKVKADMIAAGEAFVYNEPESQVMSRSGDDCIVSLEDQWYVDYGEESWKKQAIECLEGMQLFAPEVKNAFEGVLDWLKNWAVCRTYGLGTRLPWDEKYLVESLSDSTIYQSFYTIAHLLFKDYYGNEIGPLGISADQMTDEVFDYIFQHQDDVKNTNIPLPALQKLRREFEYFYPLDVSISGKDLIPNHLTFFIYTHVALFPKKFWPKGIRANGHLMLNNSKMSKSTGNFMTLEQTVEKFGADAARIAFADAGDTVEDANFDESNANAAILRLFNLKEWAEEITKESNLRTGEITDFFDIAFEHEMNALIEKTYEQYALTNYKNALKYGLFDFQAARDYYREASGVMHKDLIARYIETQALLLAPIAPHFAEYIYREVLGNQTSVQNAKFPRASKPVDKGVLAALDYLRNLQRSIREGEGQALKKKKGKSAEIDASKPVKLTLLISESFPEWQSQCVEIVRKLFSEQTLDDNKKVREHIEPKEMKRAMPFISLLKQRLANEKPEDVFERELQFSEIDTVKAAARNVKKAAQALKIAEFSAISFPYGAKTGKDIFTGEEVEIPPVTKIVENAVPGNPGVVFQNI
# In short: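 Recombinant N-terminal His6-tagged yeast Cdc60p (2 nM) in 50 mM HEPES-KOH pH 8.0, 30 mM MgCl2, 30 mM KCl, 0.02% BSA, 1 mM DTT, 20 µM [14C]leucine, 0.2 mg/mL brewer's yeast tRNA at 30°C. Enzyme preincubated 20 min with compound, tRNA and leucine; started with 4 mM ATP. Timed aliquots TCA-precipitated on nitrocellulose filters and counted by scintillation; triplicates.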
# Saccharomyces cerevisiae [2] = experiment: Antimicrobial activity against Saccharomyces cerevisiae in synthetic defined media without leucine; type: functional
# Trichophyton rubrum = experiment: Antifungal activity against Trichophyton rubrum ATCC 18759; type: functional
# Saccharomyces cerevisiae [3] = experiment: Antimicrobial activity against AN2690-resistant Saccharomyces cerevisiae ANA323 with CDC60 G405V mutation; type: functional
# Saccharomyces cerevisiae [4] = experiment: Antimicrobial activity against AN2690-resistant Saccharomyces cerevisiae ANA326 with CDC60 L315V mutation; type: functional
# Malassezia furfur = experiment: Antifungal activity against Malassezia furfur ATCC 44344; type: functional
# Pichia kudriavzevii = experiment: Antifungal activity against Candida krusei ATCC 44507; type: functional
# Saccharomyces cerevisiae [5] = experiment: Antimicrobial activity against AN2690-resistant Saccharomyces cerevisiae ANA358 with CDC60 S416L mutation; type: functional
# Saccharomyces cerevisiae [6] = experiment: Antimicrobial activity against AN2690-resistant Saccharomyces cerevisiae ANA324 with CDC60 C326R mutation; type: functional
# Saccharomyces cerevisiae [7] = experiment: Antimicrobial activity against Saccharomyces cerevisiae ATCC 201388; type: functional
# [8] = molecular target: T1, Leucine--tRNA ligase, cytoplasmic; experiment: Inhibition of Saccharomyces cerevisiae cytoplasmic leucyl-tRNA synthetase after 2 mins
# In short: (§1)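 His6-tagged yeast Cdc60p (LeuRS) expressed in E. coli Rosetta 2(DE3), used at 2 nM. Buffer 50 mM HEPES-KOH pH 8.0, 30 mM MgCl2, 30 mM KCl, 20 µM [14C]leucine, 0.2 mg/mL brewer's yeast tRNA, 0.02% BSA, 1 mM DTT, 30 °C. TCA-precipitated Leu-tRNA counted. Ki from Lineweaver-Burk y-intercepts replotted against inhibitor.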
# Saccharomyces cerevisiae [9] = experiment: Antimicrobial activity against AN2690-resistant Saccharomyces cerevisiae ANA321 with CDC60 R316I mutation; type: functional
# Penicillium chrysogenum = experiment: Antifungal activity against Penicillium chrysogenum ATCC 10108; type: functional
# [10] = tested on: Cladosporium cladosporioides; experiment: Antifungal activity against Cladosporium cladosporioides ATCC 16022; type: functional
# Saccharomyces cerevisiae [11] = experiment: Antimicrobial activity against AN2690-resistant Saccharomyces cerevisiae ANA360 with CDC60 T319I mutation; type: functional
# Saccharomyces cerevisiae [12] = experiment: Inhibition of protein synthesis in Saccharomyces cerevisiae S288C after 15 mins; type: functional, organism-based
# In short: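 Mid-log S. cerevisiae S288C in SDM lacking leucine, given 0.25 µCi [14C]leucine plus compound over a range of concentrations. 15 min at 30 °C, then cold 10% TCA for 15 min at 4 °C. Precipitate filtered, washed with 5% TCA and scintillation-counted. Percent incorporation relative to untreated cells. Run twice and averaged.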
# Candida tropicalis = experiment: Antifungal activity against Candida tropicalis ATCC 13803; type: functional
# Trichophyton benhamiae = experiment: Antifungal activity against Trichophyton mentagrophytes ATCC 28185; type: functional, Arthroderma benhamiae
# Saccharomyces cerevisiae [13] = experiment: Antimicrobial activity against AN2690-resistant Saccharomyces cerevisiae ANA320 with CDC60 N415D mutation; type: functional
# Candida albicans = experiment: Antifungal activity against Candida albicans ATCC 90028; type: functional
# Cryptococcus neoformans = experiment: Antifungal activity against Cryptococcus neoformans F285; type: functional
# Malassezia pachydermatis = experiment: Antifungal activity against Malassezia pachydermatis ATCC 96746; type: functional
# [14] = molecular target: T1, Leucine--tRNA ligase, cytoplasmic; experiment: Binding affinity to Saccharomyces cerevisiae cytoplasmic leucyl-tRNA synthetase in presence of AMP
# In short: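 Equilibrium dialysis across a 5 kDa membrane in 50 mM HEPES-KOH pH 8.0, 30 mM MgCl2, 30 mM KCl. Both sides counted in triplicate by scintillation, bound = side B minus side A. Kd from Scatchard plot.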
# Saccharomyces cerevisiae [15] = experiment: Antimicrobial activity against AN2690-resistant Saccharomyces cerevisiae ANA322 with CDC60 C326F mutation; type: functional
# Epidermophyton floccosum = experiment: Antifungal activity against Epidermophyton floccosum ATCC 525066; type: functional
# Alternaria alternata = experiment: Antifungal activity against Alternaria alternata ATCC 6663; type: functional
# Fusarium solani = experiment: Antifungal activity against Fusarium solani ATCC 36031; type: functional
# Nakaseomyces glabratus = experiment: Antifungal activity against Candida glabrata ATCC 90030; type: functional
# [16] = molecular target: T1, Leucine--tRNA ligase, cytoplasmic; experiment: Inhibition of Saccharomyces cerevisiae cytoplasmic leucyl-tRNA synthetase after 20 mins; in short: as §1
# [17] = Antifungal activity against Rhizopus microsporus ATCC 66276; type: functional
# Nannizzia gypsea = experiment: Antifungal activity against Microsporum gypseum ATCC 24103; type: functional
# Saccharomyces cerevisiae [18] = experiment: Antimicrobial activity against AN2690-resistant Saccharomyces cerevisiae ANA327 with CDC60 T314M mutation; type: functional
# Microsporum audouinii = experiment: Antifungal activity against Microsporum audouinii ATCC 42558; type: functional
# Aspergillus fumigatus = experiment: Antifungal activity against Aspergillus fumigatus ATCC 13073; type: functional
smiles,measurement,setting,value
OB1OCCc2cc(F)ccc21,IC50,[1],96 µM
C[C@@H]1[C@H](O)[C@@H](C)/C=C/C=C/C=C/C=C/C=C/C=C/C=C/[C@H](O[C@@H]2O[C@H](C)[C@@H](O)[C@H](N)[C@@H]2O)C[C@@H]2O[C@](O)(C[C@@H](O)C[C@@H](O)[C@H](O)CC[C@@H](O)C[C@@H](O)CC(=O)O[C@H]1C)C[C@H](O)[C@H]2C(=O)O [AMPHOTERICIN B],MIC,Saccharomyces cerevisiae [2],1 µg/mL
O=C1OCc2cc(F)ccc21,IC50,[1],> 100 µM
Cc1cc(F)ccc1B(O)O,IC50,[1],> 100 µM
OB(O)c1ccc(F)cc1,IC50,[1],> 100 µM
C[C@@H]1C[C@@H]([C@H](O)CC2CC(=O)NC(=O)C2)C(=O)[C@@H](C)C1 [CYCLOHEXIMIDE],MIC,Saccharomyces cerevisiae [2],0.5 µg/mL
COCc1cc(F)ccc1B(O)O,IC50,[1],> 100 µM
OB1OCc2cc(F)ccc21 [TAVABOROLE],MIC,Trichophyton rubrum,2 µg/mL
same,MIC,Saccharomyces cerevisiae [3],16 µg/mL
same,MIC,Saccharomyces cerevisiae [4],16 µg/mL
same,MIC,Malassezia furfur,1 µg/mL
same,MIC,Pichia kudriavzevii,1 µg/mL
same,MIC,Saccharomyces cerevisiae [5],32 µg/mL
same,MIC,Saccharomyces cerevisiae [6],16 µg/mL
same,MIC,Saccharomyces cerevisiae [7],0.125 µg/mL
same,Ki,[8],31.4 µM
same,MIC,Saccharomyces cerevisiae [9],16 µg/mL
same,MIC,Penicillium chrysogenum,2 µg/mL
same,MIC,[10],0.5 µg/mL
same,MIC,Saccharomyces cerevisiae [11],32 µg/mL
same,Activity,Saccharomyces cerevisiae [12],Active
same,MIC,Candida tropicalis,0.25 µg/mL
same,MIC,Trichophyton benhamiae,2 µg/mL
same,MIC,Saccharomyces cerevisiae [13],4 µg/mL
same,MIC,Candida albicans,0.5 µg/mL
same,MIC,Cryptococcus neoformans,0.25 µg/mL
same,MIC,Malassezia pachydermatis,1 µg/mL
same,Kd,[14],20.8 µM
same,MIC,Saccharomyces cerevisiae [15],16 µg/mL
same,MIC,Epidermophyton floccosum,1 µg/mL
same,MIC,Alternaria alternata,0.5 µg/mL
same,MIC,Fusarium solani,2 µg/mL
same,MIC,Nakaseomyces glabratus,≤ 0.125 µg/mL
same,Ki,[16],1850 nM
same,MIC,[17],2 µg/mL
same,MIC,Nannizzia gypsea,2 µg/mL
same,MIC,Saccharomyces cerevisiae [18],32 µg/mL
same,MIC,Saccharomyces cerevisiae [2],0.06 µg/mL
same,IC50,[1],2.1 µM
same,MIC,Microsporum audouinii,2 µg/mL
same,MIC,Aspergillus fumigatus,0.25 µg/mL
OC1OCc2cc(F)ccc21 (stereo not drawn),IC50,[1],> 100 µM
C/C=C/C/C=C/CCC(=O)[C@H]1O[C@H]1C(N)=O [CERULENIN],MIC,Saccharomyces cerevisiae [2],0.5 µg/mL
